Data on six compounds can be found in article PMC6366850 (Chembiochem : a European journal of chemical biology, 2018).

The target in data set [1] is T1, Human Neutrophil Elastase (Homo sapiens, UniProt P08246).
T1 sequence (P08246 30-267): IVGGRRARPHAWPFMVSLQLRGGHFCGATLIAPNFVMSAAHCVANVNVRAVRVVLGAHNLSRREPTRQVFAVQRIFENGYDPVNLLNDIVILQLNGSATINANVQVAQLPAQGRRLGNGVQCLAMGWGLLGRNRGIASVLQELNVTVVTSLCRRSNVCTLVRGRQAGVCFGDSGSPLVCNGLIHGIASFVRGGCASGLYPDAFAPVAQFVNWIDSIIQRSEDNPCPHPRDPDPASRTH
In words: Human neutrophil elastase inhibition assay. It counts as biochemical. The settings on record: for fold less potent than 1, HNE: ratio of IC50 values.

Data set [2] deals with CD40 cleavage by HNE in MDA-MB-231 cells. The data set is described as follows: Cleavage of CD40 by HNE in MDA-MB-231 cells, Western blot. It counts as cell-based, human. The following applies: 100 nM HNE, 24 h. Summed up:
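MDA-MB-231 cells seeded at 150,000/well; after 24 h, medium was replaced with medium containing 100 nM recombinant human neutrophil elastase plus test compound in DMSO or solvent. Lysates were taken after 24 h incubation and protein measured by BCA. 17 μg protein was run on SDS-PAGE, blotted to PVDF and probed with anti-CD40 antibody detecting the N-terminal fragment, with chemiluminescent detection.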

Data set [3] concerns the target Porcine Pancreatic Elastase (Sus scrofa, UniProt P00772). In words: Porcine pancreatic elastase inhibition assay. It counts as biochemical.
The test system of data set [4] is MDA-MB-231 cells. In words: Transwell migration assay. The data set is classed as cell-based, human. The settings on record: 48 h; for effect on migration of MDA-MB-231 cells: 100 nM HNE. Summed up: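 Transwell inserts with 8 μm pore PET membranes. 5000 MDA-MB-231 cells in DMEM/10% FBS were seeded in the insert with test compound in DMSO or solvent, with or without 100 nM recombinant HNE; the lower chamber held complete medium with the same additions. Plates were incubated 48 h at 37 °C, 5% CO₂, and non-migrated cells were swabbed off. Migrated cells were crystal violet-stained and counted microscopically, in triplicate. Comparisons to solvent control used a two-tailed unpaired t test.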

The target of data set [5] is T2, Human neutrophil elastase (HNE) (Homo sapiens, UniProt P08246).
T2 sequence (P08246 30-267): T1 sequence (P08246 30-267)
The data set is described as follows: In vitro cleavage of CD40-IgG chimera. The settings on record: qualitative gel assessment; for complete inhibition of CD40ch cleavage up to (concentration): tested 0.001–100 μM, 2 h pre-incubation with HNE. It counts as biochemical. Summed up:
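Human neutrophil elastase (100 μg/mL stock in 0.1 M Tris-NaCl, pH 7.5) was pre-incubated 2 h at 4 °C with test compound (0.001–100 μM) or DMSO. CD40-IgG chimera (human CD40 residues 21–193 fused to human IgG1 fragment) was then added at an elastase:CD40 molar ratio of 1:10 and incubated 1.5 h at 37 °C. Reactions were stopped by freezing and fragments run on reducing SDS-PAGE (2% mercaptoethanol). Gels were silver-stained and bands judged qualitatively; controls were elastase only and CD40 only.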

Data set [6] deals with ICAM-1 gene expression in MDA-MB-231 cells. In words: ICAM-1 gene expression by RT-qPCR. The data set is classed as cell-based, human. The following applies: 12 h. Summed up: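 MDA-MB-231 cells seeded at 500,000/well, grown 24 h, then serum-starved 24 h in DMEM. Medium was replaced with serum-free DMEM containing test compound or solvent, with 100 nM HNE where applied, for 12 h. RNA was isolated, reverse-transcribed with oligo(dT), and ICAM-1 transcripts were quantified by TaqMan qPCR.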

Data set [7] deals with T3, Bovine Pancreatic Chymotrypsin (Bos taurus, UniProt P00766). The data set is described as follows: Chymotrypsin inhibition assay. It counts as biochemical. Summed up:
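Bovine pancreatic α-chymotrypsin in 50 mM Tris-HCl, 100 mM NaCl, 1 mM CaCl₂, pH 7.8. Test compound in DMSO (top 100 μM final, half-log dilutions) was pre-incubated with enzyme for 30 min at room temperature. Substrate was N-succinyl-Gly-Gly-Phe-p-nitroanilide (1.5 mM solution). A405 was read every 30 s for 30 min, with a PMSF positive control. Percent activity came from initial slopes relative to solvent control.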

Data set [8] concerns MDA-MB-231 cells. In words: HNE-induced morphological changes. The data set is classed as cell-based, human.
The target of data set [9] is purified 20S human proteasome (Homo sapiens, UniProt P28074). In words: Proteasome activity assay. The following applies: 50 μM, compared to positive control epoxomicin. It counts as biochemical. Summed up: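 Purified human 20S proteasome (0.1 μg/well final) was pre-incubated 10 min at room temperature with test compound (50 μM final). Suc-LLVY-AMC substrate (75 μM final) was then added to measure chymotrypsin-like activity, using a commercial kit per the manufacturer's protocol.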

Data set [10] relates to sICAM-1 (ICAM-1 shedding) in MDA-MB-231 cells. The data set is described as follows: sICAM-1 levels by ICAM-1 AlphaLisa. The data set is classed as cell-based, human. The following applies: 12 h; for reduction in the levels of sICAM-1: co-treatment with 100 nM HNE. Summed up: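 MDA-MB-231 cells were grown overnight, starved 24 h, then placed in serum-free DMEM containing test compound or solvent, with 100 nM HNE where applied. After 12 h, culture medium was collected and soluble ICAM-1 quantified by AlphaLisa.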
A general note: In Alpha technology, singlet oxygen from a donor bead excites a nearby acceptor bead.

Data set [11] deals with MDA-MB-231 cells. In words: Cell viability assay. The settings on record: 48 h, MTT. The data set is classed as cell-based, human. Summed up:
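MDA-MB-231 cells seeded at 12,000 cells/well and grown 24 h, then exposed to test compound, HNE or DMSO solvent control. After 48 h, viability was read by MTT per the kit instructions.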

Data set [12] addresses T3, Bovine Pancreatic Chymotrypsin. The settings on record: read-out: reported IC50 against bovine chymotrypsin; cited from earlier work.
Setting [13] is: read-out: IC50 Human Neutrophil Elastase, mean ± SD, n=3, 15 min pre-incubation.

SMILES strings stand for the structures. Like-named read-outs stand apart in the source and are kept apart here.

Sequence of Porcine Pancreatic Elastase (P00772 27-266): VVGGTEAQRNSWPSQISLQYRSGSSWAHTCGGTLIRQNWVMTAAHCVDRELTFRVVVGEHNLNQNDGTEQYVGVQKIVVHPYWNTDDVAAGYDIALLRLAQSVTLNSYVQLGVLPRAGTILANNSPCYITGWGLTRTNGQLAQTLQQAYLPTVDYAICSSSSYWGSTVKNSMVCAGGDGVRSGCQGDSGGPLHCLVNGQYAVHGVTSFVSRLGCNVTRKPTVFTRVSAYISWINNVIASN

On to `CCCC(=O)N[C@@H](C)C(=O)N[C@H](C(=O)N[C@@H]1C(=O)N[C@@H](CC(C)C)C(=O)N[C@H]2CC[C@@H](O)N(C2=O)[C@@H](Cc2ccccc2)C(=O)N(C)[C@@H](Cc2ccc(O)cc2)C(=O)N[C@@H](C(C)C)C(=O)O[C@@H]1C)[C@H](C)O` [Loggerpeptin A (1), loggerpeptin A], for which the concentration for half-maximal inhibition (IC50) (usually the concentration that inhibits the measured activity by half) in data set [1] (setting [13]) worked out at 0.29 ± 0.04 µM.

As for `CCCC(=O)N[C@@H](C)C(=O)N[C@@H](C(=O)N[C@@H]1C(=O)N[C@@H](CC(C)C)C(=O)N[C@H]2CC[C@@H](O)N(C2=O)[C@@H](Cc2ccccc2)C(=O)N(C)[C@@H](Cc2ccc(O)cc2)C(=O)N[C@@H](C(C)C)C(=O)O[C@H]1C)[C@@H](C)OC(=O)[C@H](C)NC(=O)CCC` [Loggerpeptin B (2), loggerpeptin B], the “fold less potent than 1, HNE” value in data set [1] was 3 fold. In data set [1] (setting [13]), the half-inhibitory concentration (IC50) came out at 0.89 ± 0.09 µM.

In the case of `C/C=C(\NC(=O)[C@H](C)NC(=O)CCC)C(=O)N[C@@H]1C(=O)N[C@@H](CC(C)C)C(=O)N[C@H]2CC[C@@H](O)N(C2=O)[C@@H](Cc2ccccc2)C(=O)N(C)[C@@H](Cc2ccc(O)cc2)C(=O)N[C@@H](C(C)C)C(=O)O[C@@H]1C` [Loggerpeptin C (3), loggerpeptin C], the “inhibition of HNE processing of CD40 in cells” value in [2] (10 μM) is given as “lacked significant activity”; in [2] (50 μM), “marginal activity”. Besides, the “fold less potent than 1 and 2, porcine pancreatic elastase” value in data set [3] (ratio of IC50 values) is on record as 2 fold. In addition, the “effect on migration of MDA-MB-231 cells” value in the data set on MDA-MB-231 cells [4] (different concentrations) is “no effect on migration”. In addition, the “fold less potent than 1, HNE” value in [1] is 2 fold. In addition, the 50% inhibitory concentration (IC50) in data set [1] (setting [13]) came out at 0.62 ± 0.38 µM. In addition, the “complete inhibition of CD40ch cleavage up to (concentration)” value in data set [5] was 10 µM.

With `C/C=C1\NC(=O)[C@@H](NC(=O)[C@@H](NC(=O)[C@H](C)NC(=O)CCC)[C@@H](C)O)[C@@H](C)OC(=O)[C@H](C(C)C)NC(=O)[C@H](Cc2ccc(O)cc2)N(C)C(=O)[C@H](Cc2ccccc2)N2C(=O)[C@H](CC[C@H]2O)NC1=O` [Molassamide (4), molassamide], the “elastase-induced ICAM-1 expression levels” value in [6] (100 nM HNE) was “dose-dependent decrease”. For the same compound, in data set [6] (without HNE), the “ICAM-1 expression levels in the absence of HNE” value is given as “no significant change”. Moreover, in data set [2] (50 μM), the “inhibition of HNE processing of CD40 in cells” value is “virtually complete inhibition”. The IC50 in data set [7] was determined as 0.24 ± 0.01 µM; in [3], 0.05 ± 0.01 µM; in [1] it was 0.11 ± 0.01 µM. Further, the “HNE-induced cell rounding prevented up to (concentration)” value with MDA-MB-231 cells [8] (co-treatment with 100 nM HNE, 3 h) amounted to 10 µM. Further, the “morphological changes upon treatment with compound only” value in the data set with MDA-MB-231 cells [8] (without HNE, up to 50 μM) is “no morphological changes”. Moreover, the “inhibition of chymotrypsin-like activity of proteasomes” value in data set [9] is “did not inhibit”. The “effect on migration of MDA-MB-231 cells” value in the data set with MDA-MB-231 cells [4] (10 μM) is “inhibited the migration”. For the same compound, in the data set with MDA-MB-231 cells [4] (without HNE), the “effect on migration of MDA-MB-231 cells in the absence of HNE” value is reported as “did not exhibit any migration inhibitory activity”. Also, the “reduction in the levels of sICAM-1” value is recorded as 35% in [10] (10 μM) and 65% in [10] (50 μM). Also, the “effect on the levels of sICAM-1 in the absence of HNE” value in data set [10] (without HNE) is “no effects”. Besides, the “effect on viability of MDA-MB-231 cells” value in the data set with MDA-MB-231 cells [11] is “no reduction in cell viability”. Further, the “fold more potent than 3 in inhibiting CD40ch cleavage” value in data set [5] is recorded as 10 fold. In addition, the “complete inhibition of CD40ch cleavage up to (concentration)” value in [5] amounted to 1 µM.

Consider `CC(C)(C)C(=O)Oc1ccc(S(=O)(=O)Nc2ccccc2C(=O)NCC(=O)O)cc1` [Sivelestat, reference compound], for which, in data set [3], the IC50 came to 3.55 ± 0.14 µM.

As for `CC(=O)N1CCC[C@H]1C(=O)N[C@H](C(=O)N[C@@H]1C(=O)N[C@@H](CC(C)C)C(=O)N[C@H]2CC[C@@H](O)N(C2=O)[C@@H](Cc2ccccc2)C(=O)N(C)[C@@H](Cc2ccc(O)cc2)C(=O)N[C@@H](C(C)C)C(=O)O[C@@H]1C)[C@@H](C)O` [kempopeptin A], the IC50 in [12] is 0.3 µM.
